TAAR1 ag – human TAAR1 agonists, primary screen, Fluo-8 calcium fluorescence, CHO RD-HGA16 cells; Trace amine-associated receptor 1 (Homo sapiens), Q96RJ0; vehicle wells 0%, saturating PEA agonist 100%; activation, % at 3 µM; actives 0.99% (n = 360,000); AID 624467, 2012;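 active = activation above the mean activation of all test compounds in the run plus 3 SD, cut at about 38% in these data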
Target sequence (Q96RJ0 whole entry, looked up): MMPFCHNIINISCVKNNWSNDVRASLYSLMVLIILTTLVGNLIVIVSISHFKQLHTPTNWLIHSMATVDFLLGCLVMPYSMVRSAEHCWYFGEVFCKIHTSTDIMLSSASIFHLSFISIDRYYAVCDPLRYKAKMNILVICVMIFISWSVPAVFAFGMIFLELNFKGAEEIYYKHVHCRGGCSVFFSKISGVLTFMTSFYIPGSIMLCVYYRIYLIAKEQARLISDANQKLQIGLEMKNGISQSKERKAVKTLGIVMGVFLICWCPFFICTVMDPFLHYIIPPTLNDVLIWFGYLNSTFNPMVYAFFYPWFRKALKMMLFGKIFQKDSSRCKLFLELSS
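System: CHO-derived RD-HGA16 cells with stable Gα16 and human TAAR1 / Times: 17-24 h plating, Fluo-8 75 min 37 °C, 30 min RT / Technique: calcium-sensitive Fluo-8 signal, excitation 470-495, emission 515-575 nm / Measure: % activation relative to PEA EC100 response / Benchmarks: DMSO and PEA EC100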
GPR7 antagonist – GPR7 receptor antagonists, primary screen, cell-based, fluorescence, single concentration; actives 1.1% (n = 290,000); inhibition, % at 4.4 µM; GPR7-expressing cells, fluorescence antagonist assay; AID 1861, 2009; in the data active = inhibition above about 16%, passing the limit was not always enough;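 note: cells stimulated with the agonist NPW; 0% = agonist with vehicle and 100% = vehicle without agonist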
Target sequence (P48145 whole entry, looked up): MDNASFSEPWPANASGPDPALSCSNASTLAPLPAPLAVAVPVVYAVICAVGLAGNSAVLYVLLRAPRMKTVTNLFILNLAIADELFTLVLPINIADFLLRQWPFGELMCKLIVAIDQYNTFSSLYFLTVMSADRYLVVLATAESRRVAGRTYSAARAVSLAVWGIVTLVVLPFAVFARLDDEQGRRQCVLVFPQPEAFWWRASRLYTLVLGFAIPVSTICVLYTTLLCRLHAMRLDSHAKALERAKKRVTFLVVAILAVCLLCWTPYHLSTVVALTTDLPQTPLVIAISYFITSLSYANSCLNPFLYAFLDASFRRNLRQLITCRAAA
DAGLB inh – DAGLB lipase inhibitors, primary screen, biochemical, fluorescence, HTS. HEK293T DAGLB membrane lysate, EnzChek fluorogenic substrate. actives 0.059% (n = 340,000). inhibition, % at 5.17 µM. AID 504411, 2011; in the data active = inhibition above about 34%;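 note: 0% = enzyme with vehicle and 100% = wells lacking enzyme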
MPTP block – mitochondrial permeability transition pore inhibitors, primary screen, biochemical, isolated mouse mitochondria, absorbance; Ca2+ swelling absorbance, 30 min; actives 1.4% (n = 360,000); AID 602449, 2012; inhibition, % at 10 µM;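 active = inhibition of 50% or more, scaled per plate between neutral and stimulator controls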;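 note: 0% = DMSO wells given calcium and 100% = 1 mM EGTA wells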
TAAR1 antag – human TAAR1 antagonists, primary screen, Fluo-8 calcium fluorescence, CHO RD-HGA16 cells; Trace amine-associated receptor 1 (Homo sapiens), Q96RJ0; antagonist; inhibition, % at 3 µM; actives 1.5% (n = 360,000); AID 624466, 2012;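 active = inhibition above a per-plate cutoff, the mean inhibition of test compounds on that plate plus 3 SD, cut at about 49% in these data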;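 note: 0% = DMSO plus EC80 beta-PEA response and 100% = DMSO alone without agonist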
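Material: CHO RD-HGA16 cells bearing hTAAR1; compound dosing: one-point dosing, 3 µM nominal final; schedule: dye loading 75 min at 37 °C, then 30 min room temperature; measured by: calcium fluorescence with Fluo-8; control set: vehicle and agonist controls; replication: n of 1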
GPR7 antag conf – GPR7 receptor antagonists, confirmation, cell-based, fluorescence, single concentration. shares compounds with GPR7 antagonist. GPR7-expressing cells, calcium fluorescence antagonist mode. inhibition, % at 4.4 µM. actives 52% (n = 2,400). AID 1952, 2009; in the data active = inhibition above about 24%;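 note: stimulated with the GPR7 agonist NPW; 0% = agonist plus vehicle and 100% = vehicle alone without agonist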
MCHR1 antagonist – MCHR1 antagonists in cells, counter-screen for GPR7 antagonist project, cell-based, fluorescence, human | shares compounds with GPR7 antagonist | MCHR1-expressing cells, fluorescence antagonist assay | inhibition, % at 4.4 µM | actives 62% (n = 2,400) | AID 2148, 2009;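 note: 0% = vehicle with agonist and 100% = vehicle without agonist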
Rh123 counter – fluorescence retest of MPTP screen hits in isolated mitochondria, single concentration; actives 78% (n = 5,000); shares compounds with MPTP block; membrane potential, Rhodamine 123 fluorescence; inhibition, % at 10 µM; AID 624504, 2012;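 note: 0% = DMSO vehicle and 100% = positive control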
MPTP abs DR – mitochondrial permeability transition pore inhibitors, dose response, biochemical, absorbance, uHTS hits; AID 651561, 2012; isolated mitochondria swelling; IC50, µM; shares compounds with MPTP block; actives 58% (n = 780); in the data active = IC50 below about 20 µM
MPTP cs DR – fluorescent counter-screen in isolated mitochondria, dose response, counter-screen for MPTP inhibitor project, biochemical, fluorescence, uHTS hits; IC50, µM; shares compounds with MPTP block; actives 49% (n = 780); isolated mitochondria counterscreen, fluorescence read-out; in the data active = IC50 below about 80 µM
An asterisk follows results filed as active. The list is not random: actives were taken first. Their share in the collection is about 4%. Cut-off read from the data, not from the text of the source, unless noted: active = inhibition above about 22%; inactive = the rest.

O=C(NC(NC(=S)Nc1ccccc1Cl)C(Cl)(Cl)Cl)c1cccc(Cl)c1 (stereo unspecified) was read as TAAR1 ag 10.7, GPR7 antagonist 27.1*, DAGLB inh 1.4, MPTP block 76.7*, TAAR1 antag 10.2, GPR7 antag conf 49.1*, MCHR1 antagonist 61.4* and Rh123 counter 61.6*.
For CC(=O)c1ccc(NC(=O)Nc2cccc(Cl)c2)cc1 the results were TAAR1 ag 33.1, GPR7 antagonist 28.7*, DAGLB inh 3.1, MPTP block 101.2*, TAAR1 antag 34.6, GPR7 antag conf 36.8*, MCHR1 antagonist 67.3* and Rh123 counter 88.0*.
CCOC(=O)c1ccc(NC(=O)Nc2ccc(F)cc2)cc1 was read as TAAR1 ag 34.9, GPR7 antagonist 23.1*, DAGLB inh -6.6, MPTP block 97.1*, TAAR1 antag 13.8, GPR7 antag conf 47.1*, MCHR1 antagonist 55.5* and Rh123 counter 84.9*.
Screening CC1(C)CC(=O)C2=C(C1)c1c(ccc3ccccc13)NC2c1ccc(C(=O)O)cc1 (stereo unspecified) returned TAAR1 ag 0.4, GPR7 antagonist 3.0, DAGLB inh 0.8, MPTP block 0.0 and TAAR1 antag -0.6.
For O=C(Nc1ccccc1)Nc1ccc(Cl)c([N+](=O)[O-])c1 the results were TAAR1 ag 32.9, GPR7 antagonist 26.1*, DAGLB inh -3.1, MPTP block 100.8*, TAAR1 antag -5.7, GPR7 antag conf 58.5*, MCHR1 antagonist 64.6* and Rh123 counter 99.0*.
O=C(NC(c1ccc(-c2ccccc2)cc1)c1cnccn1)C1CCN(CCCOc2ccccc2)CC1 (stereo unspecified) was read as TAAR1 ag 21.4, MPTP block 1.8 and TAAR1 antag 27.9.
`CN(C)CCNC(=O)c1ccc(Sc2ccc(Br)cc2)c([N+](=O)[O-])c1` gave TAAR1 ag 31.6, GPR7 antagonist 23.2*, DAGLB inh -0.1, MPTP block 101.9*, TAAR1 antag 29.7, GPR7 antag conf 36.7*, MCHR1 antagonist 42.3*, Rh123 counter -8.5, MPTP abs DR 5.77* and MPTP cs DR >80.
For Cn1c(=O)c2[nH]c(Cc3cccc(O)c3)nc2n(C)c1=O the results were TAAR1 ag 3.0, DAGLB inh -5.3, MPTP block -0.4 and TAAR1 antag 0.1.
`CCCCCCCCC[n+]1cccc2c3ccccc3ccc21` gave GPR7 antagonist 75.1*, DAGLB inh 4.8, MPTP block 88.8*, GPR7 antag conf 80.2*, MCHR1 antagonist 80.4* and Rh123 counter 116.5*.
O=NN(CCc1ccncc1)c1ccc(OCc2ccccc2)cc1 was read as TAAR1 ag 2.3, GPR7 antagonist 24.8*, DAGLB inh -5.9, MPTP block 93.3*, TAAR1 antag 26.2, GPR7 antag conf 49.6*, MCHR1 antagonist 43.3* and Rh123 counter 88.9*.
`COC(=O)c1ccc(NC(=O)Nc2ccc([N+](=O)[O-])cc2)cc1` gave TAAR1 ag 10.4, GPR7 antagonist 46.7*, DAGLB inh 1.3, MPTP block 94.5*, TAAR1 antag 16.9, GPR7 antag conf 70.8*, MCHR1 antagonist 67.3* and Rh123 counter 84.9*.
For CCc1nc2ccc(C(=O)N(C)Cc3ccccc3)cn2c1N(C)Cc1ccc(OC)cc1 the results were TAAR1 ag -0.7, MPTP block 0.7 and TAAR1 antag -15.2.
COc1cc(NC(=O)Nc2cccc([N+](=O)[O-])c2)cc(OC)c1 was read as TAAR1 ag 14.5, GPR7 antagonist 28.4*, DAGLB inh -3.3, MPTP block 98.0*, TAAR1 antag 13.1, GPR7 antag conf 5.5, MCHR1 antagonist 73.9* and Rh123 counter 88.6*.
`CCCOC(c1ccccc1)(c1ccccc1)C(Oc1nc(C)cc(C)n1)C(=O)O` (stereo unspecified) gave TAAR1 ag 29.6, GPR7 antagonist -18.6, DAGLB inh 2.0, MPTP block -0.1 and TAAR1 antag -11.4.
For Nc1nonc1C(=O)NCCNCc1c(OCc2ccccc2F)ccc2ccccc12 the results were TAAR1 ag 28.8, GPR7 antagonist 28.0*, DAGLB inh -2.5, MPTP block 94.9*, TAAR1 antag 27.7, GPR7 antag conf 47.3*, MCHR1 antagonist 68.7* and Rh123 counter 22.8*.
CCCc1cc2c(OC)ccc(O)c2c(=O)n1C was read as TAAR1 ag -2.1 and TAAR1 antag -11.2.
S=C(Nc1ccc(Cl)c(Cl)c1)NC1CCCCC1 was read as GPR7 antagonist 42.6*, DAGLB inh -12.0, MPTP block 96.4*, GPR7 antag conf 35.4*, MCHR1 antagonist 48.1* and Rh123 counter 75.2*.
Cc1ccc(NC(=O)Nc2ccc(F)cc2)cc1Cl was read as TAAR1 ag 17.7, GPR7 antagonist 27.8*, DAGLB inh -7.0, MPTP block 94.7*, TAAR1 antag 26.9, GPR7 antag conf 9.0, MCHR1 antagonist 52.2* and Rh123 counter 90.0*.
Screening CCCCN1/C(=C/c2ccc3ccccc3[n+]2CC)Sc2ccccc21 returned GPR7 antagonist 84.6*, MPTP block 94.3*, GPR7 antag conf 81.2*, MCHR1 antagonist 78.8* and Rh123 counter 104.4*.
Screening CCCCc1c(-c2ccccc2OC)ncn1Cc1ccccc1Cl returned TAAR1 ag 3.7 and TAAR1 antag 23.2.
